Assay results as given in ChEMBL document CHEMBL4513216, “Probing the Open Global Health Chemical Diversity Library for Multistage-Active Starting Points for Next-Generation Antimalarials” (ACS Infect Dis, 2020).

Test: Toxicity liver stage against HepG2, at 10uM
Type: cell-based
Parameters: test concentration 10 uM, cell line HepG2-A16-CD81EGFP
Conditions: human, HepG2-A16-CD81EGFP cells; read-out: INHIBITION
In short: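 Uninfected HepG2-A16-CD81EGFP cells, 3 × 10^3 per well, 1536-well, plated on prespotted compound at 10 μM final, parasite-free screening media added to match infected plates; puromycin 10 μM positive, DMSO 0.5% negative; run in parallel with 48 h PbLuc assay at 37 °C, 5% CO2; viability by CellTiter-Glo luminescence, normalized to controls.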

Structure (SMILES) | cytotoxicity at 10 µM
CCN(CC)S(=O)(=O)c1ccc(C(=O)NC(C)(C#N)C2CC2)cc1 (stereo not given) | -5.77%
CCNC(=O)NC[C@H]1Cn2c(-c3ccccc3)cnc2CO1 | -2.12%
COc1cc2nc(C)n(CC(=O)NCCCO)c(=O)c2cc1OC | -0.869%
N#Cc1ccc(C(=O)N2CC(c3nc(-c4ncccn4)no3)C2)cc1 | -0.713%
CCCc1nnsc1C(=O)NCC(O)c1ccc(SC)cc1 (stereo not given) | 1.71%
COC(=O)CCC(=O)N1CCc2nc(C(=O)N3CCOCC3)sc2CC1 | 15.3%
CC1N(CC2CC2)C(=O)COC12CCN(C(=O)c1cscn1)CC2 (stereo not given) | -8.04%
COCC1CN(C(=O)[C@H]2CCCO2)Cc2nnn(CC3CC3)c21 (stereo not given in full) | -1.59%
O=C(c1ccco1)N1CC[C@@H]2O[C@H](COCC3CCOCC3)CC[C@@H]21 | 6.8%
COc1ncc(NCc2ccc(F)cc2)cc1C(N)=O | -0.976%
CCc1cnc(CN2CCCC(c3cc(C)[nH]n3)C2)o1 (stereo not given) | 0.503%
O=C(NCc1ccc2c(c1)OCO2)c1ccc(N2CCCCCC2)nc1 | -6.78%
N#Cc1ccc(F)c(CSCCN2CCOCC2)c1 | -5.71%
Cn1cc(C(=O)NCc2ccc(N3CCNC(=O)C3)c(F)c2)cn1 | -2.97%
COc1ccc(OC)c(C(=O)N2CCC(Nc3cccnc3)CC2)c1 | -138%
CCOc1ccc(NC(=O)N2CCOC(C(N)=O)C2)cc1C (stereo not given) | -140%
CNS(=O)(=O)CC1CCCN1C(=O)c1ccc(C)c(C)c1 (stereo not given) | -6.93%
COCCCNC(=O)CN1CCC(c2ccccc2)C1 (stereo not given) | 20.3%
CN(C)c1nccc(CNS(=O)(=O)c2ccc(F)c(Cl)c2)n1 | -140%
CC(C)CC(CO)NC(=O)NCc1csc(N(C)C)n1 (stereo not given) | 6.07%
CCOC(=O)C1CSCCN1C(=O)c1ccc(-n2nc(C)cc2C)cc1 (stereo not given) | -4.92%
NCc1cccc(NC(=O)CCN2CCOCC2)c1 | -0.509%
O=C(c1ccnnc1)N1CCN2C[C@H](OCc3ccccn3)C[C@H]2C1 | -77.2%

Structure (SMILES) | cytotoxicity at 10 µM
Cc1cccc2c(=O)n(C(C)Cc3cccnc3)cnc12 (stereo not given) | -13.5%
CC(=O)c1cnc(NCCCN2CCOCC2)nc1C | -2.77%
CCC[C@@H]1CN(C(=O)Cc2sc(C)nc2C)C[C@H]1C(=O)O | -125%
Cc1ncccc1Oc1ncnc(N2CCC3(CCCO3)CC2)c1C | -6.89%
Cc1ccnn1CCC(=O)N1CCN(C2CCc3ccccc3C2)CC1 (stereo not given) | -118%
CC(=O)c1cn(CC(=O)N2CCC3(CC2)OCCO3)c2ccccc12 | 0.436%
Cc1cnccc1CN1C[C@@H](O)[C@H](Oc2ccccc2)C1 | 1.85%
Cc1ncsc1C(=O)NC1CCN(CCC(=O)Nc2ccccc2)CC1 | -1.39%
Cn1ncc2c(=O)[nH]c(CN3CCCC3Cc3ccc(F)cc3)nc21 (stereo not given) | 0.301%
CC(NC(=O)NCC1(c2ccc(F)cc2)CCCC1)c1nncn1C (stereo not given) | -6.27%
CCOc1ncccc1NC(=O)N1CCCN(C(=O)OC)CC1 | -9.86%
CCc1nc(C2CCCN2Cc2nnc(C3CC3)o2)no1 (stereo not given) | -13.2%
Cc1nn(C)c(N(C)C)c1CNC1CCOc2ccccc21 (stereo not given) | -9.66%
c1ncn(CC2CCCN(Cc3noc(C4CC4)n3)C2)n1 (stereo not given) | 0.428%
CC(Cn1cccn1)NC(=O)NCc1cccs1 (stereo not given) | -0.12%
CC(=O)N(Cc1ncc(C)o1)C1CCN(Cc2ccncc2Cl)C1 (stereo not given) | 3.68%
Cn1cccc1C(=O)N1C[C@@H]2C[C@@H](c3nc(C4CC4)cs3)O[C@@H]2C1 | -113%
Cc1cccc(COCC2c3nnn(C)c3CCN2Cc2ccoc2)n1 (stereo not given) | -142%
Cc1cccc(CN2Cc3[nH]nc(COCc4nccs4)c3C2)n1 | -7.12%
CNC(=O)[C@@H]1C[C@H]2CN(Cc3ccco3)C[C@H]2N1C | 7.76%
O=C(c1ccsc1)N1CCC2(CCN(Cc3ccccn3)C2=O)C1 (stereo not given) | -147%
CSc1ccc(C(=O)N2C[C@@H]3CC[C@H]2CN(Cc2cccnc2)C3)cc1 | -7.38%
